ChEMBL document CHEMBL5055647, “Identification and Biological Activity of NFAT-133 Congeners from Streptomyces pactum” (J Nat Prod, 2021)
Activity calls are given as the source filed them. The calls are words filed in the database; no cut-off is given here.

Legend:
RAW264.7 [1] = assay: Inhibition of LPS-induced NO production in mouse RAW264.7 cells preincubated for 1 hr followed by LPS stimulation measured after 24 hrs by Griess reagent based assay; format: functional, cell-based; conditions: time 25.0 hrs
Procedure, shortened: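 Murine macrophages seeded ~1 × 10^4/well, grown 12 h, pretreated with compound 1 h, then LPS 25 ng/mL added for 24 h. Supernatant nitrite measured by Griess reagent (1:1, 37 °C, 15 min, dark), absorbance 520 nm, quantified against 0–100 μM sodium nitrite standards; mean ± SD of independent experiments, t-test, p < 0.05.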

Pseudomonas aeruginosa = assay: Antibacterial activity against Pseudomonas aeruginosa ATCC 9721 by Whatman paper based disk diffusion assay; format: functional, organism-based
Procedure, shortened: (§1)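 Test strains grown overnight in LB at 30 °C, 200 rpm; 100 μL culture mixed into 10 mL warm 0.7% LB soft agar and plated. Paper disks loaded with 10 μL of 10 mM compound solution, plates incubated at 37 °C; activity judged by presence and diameter of inhibition zone. Ampicillin (2 mg/mL) positive control.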

NCI-H460 = assay: Cytotoxicity against human NCI-H460 cells up to 50 uM by MTT assay; format: functional, cell-based
Procedure, shortened: (§2)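 Cells kept in high-glucose DMEM with 10% heat-inactivated FBS, streptomycin, amphotericin B, 37 °C, 5% CO2; exponential-phase cells seeded ~1.0 × 10^4/well, grown 12 h, then exposed to serial dilutions of compound; medium-only controls. Viability by MTT, absorbance 490 nm.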

MCF7 = assay: Cytotoxicity against human MCF7 cells up to 50 uM by MTT assay; format: functional, cell-based; procedure, shortened: as §2
HeLa = assay: Cytotoxicity against human HeLa cells up to 50 uM by MTT assay; format: functional, cell-based; procedure, shortened: as §2
Escherichia coli = assay: Antibacterial activity against Escherichia coli ATCC 11775 by Whatman paper based disk diffusion assay; format: functional, organism-based; procedure, shortened: as §1
RAW264.7 [2] = assay: Cytotoxicity against mouse RAW264.7 cells up to 50 uM by MTT assay; format: cell-based; conditions: raw264.7, 50 µM; procedure, shortened: as §2
Bacillus subtilis = assay: Antibacterial activity against Bacillus subtilis ATCC 6051 by Whatman paper based disk diffusion assay; format: functional, organism-based; procedure, shortened: as §1
Staphylococcus aureus = assay: Antibacterial activity against Staphylococcus aureus ATCC 12600 by Whatman paper based disk diffusion assay; format: functional, organism-based; procedure, shortened: as §1

How did the inhibition (RAW264.7 [1]) turn out when `CC(=O)[C@@H](C)[C@@H]1O[C@H](CCO)c2cc(C)ccc2[C@@H]1C` was run?
Its inhibition is “Dose-dependent effect”.

What about the Activity (Pseudomonas aeruginosa) of the same compound?
Its Activity is “inactive”.

What about the Activity (NCI-H460) of the same compound?
Its Activity is “inactive”.

What about the Activity (MCF7) of the same compound?
Its Activity is “inactive”.

And the Activity (HeLa)?
The Activity was “inactive”.

What about the Activity (Escherichia coli) of the same compound?
Its Activity is “inactive”.

What about the Activity (RAW264.7 [2]) of the same compound?
The Activity was “Non-Toxic”.

And the Activity (Bacillus subtilis)?
Its Activity is “inactive”.

And the Activity (Staphylococcus aureus)?
The Activity was “inactive”.

Which results are given for `CC(=O)[C@@H](C)[C@@H]1O[C@@H](CCO)c2cc(C)ccc2[C@@H]1C`?
inhibition (RAW264.7 [1]): Dose-dependent effect; Activity (Pseudomonas aeruginosa): inactive; Activity (NCI-H460): inactive; Activity (MCF7): inactive; Activity (HeLa): inactive; Activity (Escherichia coli): inactive; Activity (RAW264.7 [2]): Non-Toxic; Activity (Bacillus subtilis): inactive; Activity (Staphylococcus aureus): inactive

`C=C[C@H](O)c1cc(C)ccc1[C@H](C)[C@@H](O)[C@H](C)C(C)=O` was tested. Which inhibition (RAW264.7 [1]) did it give?
Its inhibition is “Dose-dependent effect”.

What about the Activity (Pseudomonas aeruginosa) of the same compound?
Its Activity is “inactive”.

What about the Activity (NCI-H460) of the same compound?
The Activity was “inactive”.

And the Activity (MCF7)?
The Activity was “inactive”.

And the Activity (HeLa)?
The Activity was “inactive”.

What about the Activity (Escherichia coli) of the same compound?
The Activity was “inactive”.

And the Activity (RAW264.7 [2])?
Its Activity is “Non-Toxic”.

And the Activity (Bacillus subtilis)?
The Activity was “inactive”.

And the Activity (Staphylococcus aureus)?
Its Activity is “inactive”.

How did the inhibition (RAW264.7 [1]) turn out when `CC(=O)[C@@H](C)[C@H](O)[C@@H](C)c1ccc(C)cc1/C=C/CO` was run?
Its inhibition is “Dose-dependent effect”.

What about the Activity (Pseudomonas aeruginosa) of the same compound?
Its Activity is “inactive”.

What about the Activity (NCI-H460) of the same compound?
The Activity was “inactive”.

What about the Activity (MCF7) of the same compound?
The Activity was “inactive”.

And the Activity (HeLa)?
The Activity was “inactive”.

What about the Activity (Escherichia coli) of the same compound?
Its Activity is “inactive”.

What about the Activity (RAW264.7 [2]) of the same compound?
The Activity was “Non-Toxic”.

And the Activity (Bacillus subtilis)?
Its Activity is “inactive”.

And the Activity (Staphylococcus aureus)?
The Activity was “inactive”.
